The values below come from ChEMBL document CHEMBL6071158, “Design, synthesis, and in vitro biological evaluation of meta-sulfonamidobenzamide-based antibacterial LpxH inhibitors” (Eur J Med Chem, 2024).

Molecules are shown by their SMILES. Converted amounts (≈) assume the structure as drawn.

The first series deals with Escherichia coli. As to the kind of experiment: Inhibition of Escherichia coli LpXH enzyme at 100 nM by colorimetric coupled enzymatic analysis relative to control.
Details: not given
The procedure, abridged: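 AaLpxE-coupled assay: E. coli LpxH 0.1 nM and UDP-DAGn 20 µM (final) in 20 mM Tris-HCl pH 8.0, BSA, 0.02 % Triton X-100, 1 mM MnCl₂, 1 mM DTT, 10 % DMSO; inhibitor pre-incubated with enzyme 10 min, reaction 30 min at 37 °C, EDTA quench, then LpxE 30 min; released phosphate by malachite green at 620 nm vs phosphate standard; triplicate.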
Regarding `Cc1cc(C#N)nc(N2CCN(S(=O)(=O)c3ccc(NC(=O)c4cc(CNCCCN)ccc4N(C)S(C)(=O)=O)cc3)CC2)n1`, the inhibition – broadly, the percentage by which the read-out fell short of the control – worked out at 69%.
Compound `Cc1cc(C#N)nc(N2CCN(S(=O)(=O)c3ccc(NC(=O)c4cc(CN5CC(CN)C5)ccc4N(C)S(C)(=O)=O)cc3)CC2)n1` came in with an inhibition of 71%.
The compound `Cc1cc(C#N)nc(N2CCN(S(=O)(=O)c3ccc(NC(=O)c4cc(CNCCCN)cc(NS(C)(=O)=O)c4)cc3)CC2)n1` registered an inhibition of 63%.
As for `Cc1cc(C#N)nc(N2CCN(S(=O)(=O)c3ccc(NC(=O)c4cc(C=C5CNC5)cc(NS(C)(=O)=O)c4)cc3)CC2)n1`, the inhibition was found to be 86%.

In another series the test system is Escherichia coli. As to the kind of experiment: Antibacterial activity against wild type Escherichia coli ATCC 25922 incubated for 16 to 20 hrs by Mueller-Hinton broth based two-fold serial dilution method. To be noted: time 16-20 hrs. The series is classed as functional.
`Cc1cc(C#N)nc(N2CCN(S(=O)(=O)c3ccc(NC(=O)c4cc(CNCCCN)ccc4N(C)S(C)(=O)=O)cc3)CC2)n1`: the MIC (commonly the lowest concentration found to suppress growth) came out at 2 µg/mL (≈ 3.05 µM).
`Cc1cc(C#N)nc(N2CCN(S(=O)(=O)c3ccc(NC(=O)c4cc(CN5CC(CN)C5)ccc4N(C)S(C)(=O)=O)cc3)CC2)n1` had an MIC of 2 µg/mL (≈ 2.99 µM).
Regarding `Cc1cc(C#N)nc(N2CCN(S(=O)(=O)c3ccc(NC(=O)c4cc(CNCCCN)cc(NS(C)(=O)=O)c4)cc3)CC2)n1`, the MIC amounted to 8 µg/mL (≈ 12.5 µM).
`Cc1cc(C#N)nc(N2CCN(S(=O)(=O)c3ccc(NC(=O)c4cc(C=C5CNC5)cc(NS(C)(=O)=O)c4)cc3)CC2)n1`: it took 64 µg/mL (≈ 103 µM) to inhibit growth (MIC).

The test system of the next series is Escherichia coli. As to the kind of experiment: Antibacterial activity against efflux pump-deficient delta tolC Escherichia coli ATCC 25922 assessed as bacterial growth inhibition incubated for 16 to 20 hrs by Mueller-Hinton broth based two-fold serial dilution method. The series is classed as functional. The conditions noted are these: time 16-20 hrs.
`Cc1cc(C#N)nc(N2CCN(S(=O)(=O)c3ccc(NC(=O)c4cc(CNCCCN)ccc4N(C)S(C)(=O)=O)cc3)CC2)n1`: the MIC was no more than 0.125 µg/mL.
Turning to `Cc1cc(C#N)nc(N2CCN(S(=O)(=O)c3ccc(NC(=O)c4cc(CN5CC(CN)C5)ccc4N(C)S(C)(=O)=O)cc3)CC2)n1`, the MIC is no more than 0.125 µg/mL.
`Cc1cc(C#N)nc(N2CCN(S(=O)(=O)c3ccc(NC(=O)c4cc(CNCCCN)cc(NS(C)(=O)=O)c4)cc3)CC2)n1`: the MIC is 0.5 µg/mL (≈ 0.779 µM).
As to `Cc1cc(C#N)nc(N2CCN(S(=O)(=O)c3ccc(NC(=O)c4cc(C=C5CNC5)cc(NS(C)(=O)=O)c4)cc3)CC2)n1`, the MIC came to 0.5 µg/mL (≈ 0.803 µM).

Tested on in another series: not listed separately
Put plainly: Hemolysis activity in human RBC cells assessed as effect on hemolysis relative to control. The conditions noted are these: human red blood cells, read-out: Activity. The series is classed as toxicity, cell-based, Erythrocyte.
In the case of `Cc1cc(C#N)nc(N2CCN(S(=O)(=O)c3ccc(NC(=O)c4cc(CNCCCN)ccc4N(C)S(C)(=O)=O)cc3)CC2)n1`, the hemolysis stood at 0.06%.
On to `Cc1cc(C#N)nc(N2CCN(S(=O)(=O)c3ccc(NC(=O)c4cc(CN5CC(CN)C5)ccc4N(C)S(C)(=O)=O)cc3)CC2)n1`, for which the hemolysis was 0.13%.
For the compound `Cc1cc(C#N)nc(N2CCN(S(=O)(=O)c3ccc(NC(=O)c4cc(CNCCCN)cc(NS(C)(=O)=O)c4)cc3)CC2)n1`, the hemolysis was 0.08%.
As to `Cc1cc(C#N)nc(N2CCN(S(=O)(=O)c3ccc(NC(=O)c4cc(C=C5CNC5)cc(NS(C)(=O)=O)c4)cc3)CC2)n1`, the hemolysis turned out to be 0.17%.

Tested on in the next series: not listed separately
As to the kind of experiment: Cytotoxicity against human HepG2 cells assessed as inhibition of cells incubated for 72 hrs by fluorometric microculture analysis. The series is classed as toxicity, cell-based.
Details: not given
The procedure, abridged:
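HepG2 (mycoplasma-free, ≤20 passages, DMEM + 10 % FBS + pen/strep) seeded 4000/well, cultured overnight, then exposed 72 h at 37 °C, 5 % CO₂ to nine two-fold dilutions in duplicate, top 100 µM. Viability by fluorescein diacetate hydrolysis (0.5 µg/ml FDA, 50 min, ex 475/em 520 nm); survival index vs control; IC50 by non-linear regression of log concentration-effect curves. Bortezomib 2 µM positive control.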
Turning to `Cc1cc(C#N)nc(N2CCN(S(=O)(=O)c3ccc(NC(=O)c4cc(CNCCCN)ccc4N(C)S(C)(=O)=O)cc3)CC2)n1`, the IC50 (commonly the concentration that gives 50% inhibition) at 72 h worked out at 55 µM.
Turning to `Cc1cc(C#N)nc(N2CCN(S(=O)(=O)c3ccc(NC(=O)c4cc(CN5CC(CN)C5)ccc4N(C)S(C)(=O)=O)cc3)CC2)n1`, the IC50 at 72 h was 54 µM.
On to `Cc1cc(C#N)nc(N2CCN(S(=O)(=O)c3ccc(NC(=O)c4cc(CNCCCN)cc(NS(C)(=O)=O)c4)cc3)CC2)n1`, for which the IC50 at 72 h is greater than 100 µM.
As to `Cc1cc(C#N)nc(N2CCN(S(=O)(=O)c3ccc(NC(=O)c4cc(C=C5CNC5)cc(NS(C)(=O)=O)c4)cc3)CC2)n1`, the IC50 at 72 h was greater than 100 µM.

A further series deals with T1, hERG (KCNH2) (Homo sapiens, UniProt Q12809). As to the kind of experiment: Inhibition of hERG expressed in CHO cells at 10 uM by automated patch clamp analysis relative to control. The series is classed as toxicity, cell-based. To be noted: CHO cells that express hERG. In short, it runs like this: (§1)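 Stably expressing CHO-KV11.1 cells, automated whole-cell population patch clamp (10 cells) at 22 °C; vehicle baseline (0.43 % DMSO) then two cumulatively rising concentrations, 30 s exposure. Holding −80 mV, steps in 10 mV increments to 50 mV for 5 s, tail current at −50 mV (peak in first 90 ms, leak-subtracted); protocol every 150 s; triplicate, mean ± SEM.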
T1 sequence (Q12809 whole entry): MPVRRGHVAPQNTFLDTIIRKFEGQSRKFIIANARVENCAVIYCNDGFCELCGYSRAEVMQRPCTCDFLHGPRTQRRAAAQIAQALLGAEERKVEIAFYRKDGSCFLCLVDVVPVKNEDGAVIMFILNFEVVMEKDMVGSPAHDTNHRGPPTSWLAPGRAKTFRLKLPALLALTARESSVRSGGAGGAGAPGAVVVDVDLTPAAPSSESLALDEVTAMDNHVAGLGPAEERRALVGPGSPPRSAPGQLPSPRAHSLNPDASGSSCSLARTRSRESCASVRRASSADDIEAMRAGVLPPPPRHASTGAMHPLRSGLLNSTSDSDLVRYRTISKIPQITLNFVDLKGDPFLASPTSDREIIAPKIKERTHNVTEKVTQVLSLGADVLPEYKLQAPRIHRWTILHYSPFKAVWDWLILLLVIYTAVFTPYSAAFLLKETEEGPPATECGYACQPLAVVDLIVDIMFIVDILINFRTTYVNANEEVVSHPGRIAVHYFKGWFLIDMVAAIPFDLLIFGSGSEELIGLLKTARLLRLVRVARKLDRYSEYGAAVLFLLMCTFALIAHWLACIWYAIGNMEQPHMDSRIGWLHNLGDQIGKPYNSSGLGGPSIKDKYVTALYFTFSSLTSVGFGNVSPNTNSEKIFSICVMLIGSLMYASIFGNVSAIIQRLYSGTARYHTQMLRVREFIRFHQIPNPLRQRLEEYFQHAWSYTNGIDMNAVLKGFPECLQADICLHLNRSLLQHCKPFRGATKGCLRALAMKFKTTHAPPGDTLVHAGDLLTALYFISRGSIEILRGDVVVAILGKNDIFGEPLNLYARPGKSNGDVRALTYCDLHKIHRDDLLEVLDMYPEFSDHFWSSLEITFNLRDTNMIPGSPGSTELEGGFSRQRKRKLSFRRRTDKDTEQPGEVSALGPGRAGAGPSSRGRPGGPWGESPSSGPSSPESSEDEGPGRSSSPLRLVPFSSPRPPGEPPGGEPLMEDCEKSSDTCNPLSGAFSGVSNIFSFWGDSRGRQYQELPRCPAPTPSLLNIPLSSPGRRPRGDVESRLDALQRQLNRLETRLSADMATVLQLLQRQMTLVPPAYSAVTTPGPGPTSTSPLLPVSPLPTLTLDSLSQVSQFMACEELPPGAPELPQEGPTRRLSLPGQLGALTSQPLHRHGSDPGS
(In general: hERG is a cardiac potassium channel; its block is linked to QT prolongation.)
`Cc1cc(C#N)nc(N2CCN(S(=O)(=O)c3ccc(NC(=O)c4cc(CNCCCN)ccc4N(C)S(C)(=O)=O)cc3)CC2)n1` showed an inhibition at 10 µM of 4%.
Take `Cc1cc(C#N)nc(N2CCN(S(=O)(=O)c3ccc(NC(=O)c4cc(CN5CC(CN)C5)ccc4N(C)S(C)(=O)=O)cc3)CC2)n1`: the inhibition at 10 µM is 5%.
`Cc1cc(C#N)nc(N2CCN(S(=O)(=O)c3ccc(NC(=O)c4cc(CNCCCN)cc(NS(C)(=O)=O)c4)cc3)CC2)n1` had an inhibition at 10 µM of 3%.
Same read-out and setting: then `Cc1cc(C#N)nc(N2CCN(S(=O)(=O)c3ccc(NC(=O)c4cc(C=C5CNC5)cc(NS(C)(=O)=O)c4)cc3)CC2)n1`, with 4%.

A further series addresses T1, hERG (KCNH2). Put plainly: Inhibition of hERG expressed in CHO cells at 30 uM by automated patch clamp analysis relative to control. It counts as toxicity, cell-based. To be noted: CHO cells that express hERG. In short, it runs like this:
as §1
For `Cc1cc(C#N)nc(N2CCN(S(=O)(=O)c3ccc(NC(=O)c4cc(CNCCCN)ccc4N(C)S(C)(=O)=O)cc3)CC2)n1`, the inhibition at 30 µM stood at 11%.
The compound `Cc1cc(C#N)nc(N2CCN(S(=O)(=O)c3ccc(NC(=O)c4cc(CN5CC(CN)C5)ccc4N(C)S(C)(=O)=O)cc3)CC2)n1` had an inhibition at 30 µM of 16%.
With `Cc1cc(C#N)nc(N2CCN(S(=O)(=O)c3ccc(NC(=O)c4cc(CNCCCN)cc(NS(C)(=O)=O)c4)cc3)CC2)n1`, testing at 30 µM gave an inhibition of 9%.
Compound `Cc1cc(C#N)nc(N2CCN(S(=O)(=O)c3ccc(NC(=O)c4cc(C=C5CNC5)cc(NS(C)(=O)=O)c4)cc3)CC2)n1` had an inhibition at 30 µM of 24%.

In the next series the test system is Klebsiella pneumoniae. As to the kind of experiment: Antibacterial activity against wild type Klebsiella pneumoniae ATCC 13883 assessed as of bacterial growth incubated for 16 to 20 hrs by Mueller-Hinton broth based two-fold serial dilution method.
Details: not given
`Cc1cc(C#N)nc(N2CCN(S(=O)(=O)c3ccc(NC(=O)c4cc(CNCCCN)ccc4N(C)S(C)(=O)=O)cc3)CC2)n1`: the MIC was 1 µg/mL (≈ 1.52 µM).
As to `Cc1cc(C#N)nc(N2CCN(S(=O)(=O)c3ccc(NC(=O)c4cc(CN5CC(CN)C5)ccc4N(C)S(C)(=O)=O)cc3)CC2)n1`, the MIC turned out to be 0.5 µg/mL (≈ 0.749 µM).
For `Cc1cc(C#N)nc(N2CCN(S(=O)(=O)c3ccc(NC(=O)c4cc(CNCCCN)cc(NS(C)(=O)=O)c4)cc3)CC2)n1`, the MIC was 4 µg/mL (≈ 6.23 µM).
As for `Cc1cc(C#N)nc(N2CCN(S(=O)(=O)c3ccc(NC(=O)c4cc(C=C5CNC5)cc(NS(C)(=O)=O)c4)cc3)CC2)n1`, the MIC is 16 µg/mL (≈ 25.7 µM).
